According to ChEMBL document CHEMBL3271960, “7-Aza analogs of the analgetic agent azabicyclane. Synthesis and pharmacologic analysis” (J Med Chem, 1976):
Activity calls are given as the source filed them. No cut-off for these calls is given here.

Tests used:
[1] = test system: Mus musculus; experiment: Antidiarrheal activity in Swiss-Webster Royal Hart mouse assessed as colonic propulsive motility at 20 to 100 mg/kg, po administered as aqueous solution; format: functional, organism-based
Outline: (§1)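 Male Swiss-Webster Royal Hart mice, groups of ten per dose level, doses up to 300 mg/kg per group. Water-soluble salts were given po or ip as aqueous solutions. Analgesia was tested by Haffner tail clamp and phenylquinone-induced writhing, anti-diarrheal effect as colonic propulsive motility, plus general behaviour observation.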

[2] = test system: Mus musculus; experiment: Analgesic activity in Swiss-Webster Royal Hart mouse at 20 to 100 mg/kg, po administered as aqueous solution by Haffner tail clamp test; format: functional, organism-based; outline: as §1
[3] = test system: Mus musculus; experiment: Convulsant activity in Swiss-Webster Royal Hart mouse at 100 to 300 mg/kg, ip administered as aqueous solution; format: ADME, organism-based; set-up: dose 100-300 mg/kg, route intraperitoneal; settings: in vivo; outline: as §1
[4] = test system: Mus musculus; experiment: Analgesic activity in Swiss-Webster Royal Hart mouse at 20 to 100 mg/kg, po administered as solution in 30% aqueous propylene glycol by Haffner tail clamp test; format: functional, organism-based
Outline: (§2)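 Male Swiss-Webster Royal Hart mice, ten per dose level, doses up to 300 mg/kg per group. Salt was dissolved in 30% aqueous propylene glycol and dosed po or ip. Analgesia was tested by Haffner tail clamp and phenylquinone-induced writhing, anti-diarrheal effect as colonic propulsive motility.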

[5] = Dissociation constant, pKa of the compound; format: physicochemical
Outline: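 Apparent pKa* measured in 66% aqueous dimethylformamide at 30° by potentiometric titration of monoperchlorate salts with 0.1 M NaOH, with pH recorded via a combination electrode on a recording titrator.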

[6] = test system: Mus musculus; experiment: Analgesic activity in Swiss-Webster Royal Hart mouse at 20 to 100 mg/kg, po administered as aqueous solution by phenylquinone-induced writhing test; format: functional, organism-based; outline: as §1
[7] = test system: Mus musculus; experiment: Antidiarrheal activity in Swiss-Webster Royal Hart mouse assessed as colonic propulsive motility at 20 to 100 mg/kg, po administered as solution in 30% aqueous propylene glycol; format: functional, organism-based; outline: as §2
[8] = test system: Mus musculus; experiment: Analgesic activity in Swiss-Webster Royal Hart mouse at 20 to 100 mg/kg, po administered as solution in 30% aqueous propylene glycol by phenylquinone-induced writhing test; format: functional, organism-based; outline: as §2
[9] = test system: Mus musculus; experiment: Analgesic activity in sc dosed Swiss-Webster Royal Hart mouse after 30 mins by Haffner tail clamp test; format: functional; settings: 0.5 h
[10] = test system: Mus musculus; experiment: Antidiarrheal activity in Swiss-Webster Royal Hart mouse assessed as decrease in colonic propulsive motility at 10 mg/kg, ip; format: functional, organism-based; set-up: dose 10 mg/kg
[11] = test system: Mus musculus; experiment: Convulsant activity in Swiss-Webster Royal Hart mouse at 30 to 100 mg/kg, ip administered as aqueous solution; format: ADME, organism-based; set-up: dose 30-100 mg/kg, route intraperitoneal; settings: in vivo; outline: as §1

| SMILES | Activity [1] | Activity [2] | Activity [3] | Activity [4] | pKa [5] | Activity [6] | Activity [7] | Activity [8] | ED50 [9] [mg/kg] | inhibition [10] | Activity [11] |
| --- | --- | --- | --- | --- | --- | --- | --- | --- | --- | --- | --- |
| CCC(=O)OC1(c2ccccc2)C2CN(C)CC1CN(C)C2.CS(=O)(=O)O (stereo not given) | inactive | inactive | Toxic | inactive | 11 | inactive | inactive | inactive |  |  |  |
| COC1(c2ccccc2)C2CN(C)CC1CN(C)C2 (stereo not given) | inactive | inactive |  | inactive | 11.7 | inactive | inactive | inactive |  |  |  |
| CO[C@]1(c2ccccc2)[C@@H]2CCC[C@H]1CN(C)C2 |  |  |  |  |  |  |  |  | 3.9 | Active |  |
| CC1(C)C2CCC1(CS(=O)(=O)O)C(=O)C2.CN1C[C@H]2CN(C)C[C@H](C1)[C@@]2(O)c1ccccc1 | inactive | inactive |  | inactive | 11.7 | inactive | inactive | inactive |  |  | Toxic |
